# Test results taken from paper PMC6387680 (Leukemia & lymphoma, 2011).
# Several values for one entry are separate records, joined by “and”; a condition that tells them apart may be missing. Equal values may be shown once.
# Columns and labels:
# lymphocyte count = conditions: associated with decreasing lymph node size; cited from earlier work
# [1] = test system: patients with relapsed lymphoma or CLL; assay: Toxicity of cycle 1 UCN-01 alone; assay type: in vivo, human
# [2] = Plasma UCN-01 pharmacokinetics; assay type: in vivo, human
# [3] = test system: absolute lymphocyte count (ALC); assay: Absolute lymphocyte count after UCN-01; assay type: in vivo, human
# Neoplastic B cells = assay: In vivo apoptosis by annexin V-FITC flow cytometry of peripheral blood; parameters: species or system human; conditions: for Peak value of apoptosis (annexin V-positive cells): CLL patient; for apoptotic B cells positive for CD19 and annexin V: time point not stated
# Procedure, shortened: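 Peripheral blood was stained within 12 h of collection. Erythrocytes were lysed (150 mM NH4Cl, 10 mM KHCO3, 0.1 mM EDTA; 10 min, room temperature), spun 500 × g for 15 min and washed twice in PBS/0.1% NaN3. Cells were co-stained 30 min with annexin V-FITC plus tumour-marker antibodies (CD19, CD5 for CLL). Four-colour flow, ≥5000 lymphocytes per tube. Controls were thawed lymphocytes (positive) and fresh whole blood (negative).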
# [4] = test system: patients with refractory neoplasms; conditions: cited from earlier work
# [5] = test system: patients with refractory solid tumors; conditions: 24 patients; cited from earlier work
# [6] = cycle 1 UCN-01 alone, n (%) of 18 patients
# [7] = human, plasma, iv, 45 mg/m^2/day
# [8] = median, n=15, cycle 1, 72 h IV infusion at 45 mg/m^2/day
smiles,measurement,setting,value
CC[C@H](Nc1ncnc2[nH]cnc12)c1nc2cccc(F)c2c(=O)n1-c1ccccc1 [CAL-101],patients with an increase in lymphocyte count,lymphocyte count,60%
"CN[C@@H]1C[C@H]2O[C@@](C)([C@@H]1OC)n1c3ccccc3c3c4c(c5c6ccccc6n2c5c31)C(=O)N[C@@H]4O [UCN-01, 7-hydroxystaurosporine]","grade 4 hyperuricemia, patients",[1]; among the three patients with tumor lysis syndrome,three
same,Single episodes of grade 2 toxicities,[1]; cycle 1 UCN-01 alone,"an elevated bicarbonate level, circulation cardiac-other, constipation, an elevated CPK, depression, dyspepsia, pruritus, and taste disturbance"
same,grade 3 toxicities that occurred one time during cycle 1,[1]; cycle 1 UCN-01 alone,isolated elevated SGPT and one episode of febrile neutropenia
same,"Amylase, grade 2 or 3 toxicity",[1]; [6],2(11%)
same,"Creatinine, grade 2 or 3 toxicity",[1]; [6],4(22%)
same,"Headache, grade 2 or 3 toxicity",[1]; [6],8(44%)
same,"Hemoglobin, grade 2 or 3 toxicity",[1]; [6],6(33%)
same,"Hyperglycemia, grade 2 or 3 toxicity",[1]; [6],12(67%)
same,"Hypermagnesemia, grade 2 or 3 toxicity",[1]; [6],3(16%)
same,"Hypoalbuminemia, grade 2 or 3 toxicity",[1]; [6],2(11%)
same,"Hypocalcemia, grade 2 or 3 toxicity",[1]; [6],6(33%)
same,"Hyponatremia, grade 2 or 3 toxicity",[1]; [6],2(11%)
same,"Hypoxia, grade 2 or 3 toxicity",[1]; [6],6(33%)
same,"Inf w/o neut (infection without neutropenia), grade 2 or 3 toxicity",[1]; [6],2(11%)
same,"Leukopenia, grade 2 or 3 toxicity",[1]; [6],3(16%)
same,"Lymphopenia, grade 2 or 3 toxicity",[1]; [6],5(27%)
same,"Myalgia, grade 2 or 3 toxicity",[1]; [6],2(11%)
same,"Nausea, grade 2 or 3 toxicity",[1]; [6],8(44%)
same,"Neutropenia, grade 2 or 3 toxicity",[1]; [6],4(22%)
same,"Rash/desquamation, grade 2 or 3 toxicity",[1]; [6],2(11%)
same,"SGOT (AST), grade 2 or 3 toxicity",[1]; [6],3(16%)
same,"Stomatitis, grade 2 or 3 toxicity",[1]; [6],3(16%)
same,"Sup/vnt arrh (supraventricular arrhythmia), grade 2 or 3 toxicity",[1]; [6],2(11%)
same,"Trans prbcs (transfused packed red blood cells), grade 2 or 3 toxicity",[1]; [6],3(16%)
same,"Tumor lysis, grade 2 or 3 toxicity",[1]; [6],3(16%)
same,"Vomiting, grade 2 or 3 toxicity",[1]; [6],4(22%)
same,"tumor lysis syndrome (grade 3, CTCAE v2), patients",[1]; in vivo,Three
same,"Hypocalcemia (grade 2), patients",[1]; six patients,33%
same,creatinine peak,[1]; tumor lysis patients with renal dysfunction,2.1 mg/dL
same,serum blood urea nitrogen [BUN] peak,[1]; two tumor lysis patients with renal dysfunction,66 mg/dL and 40 mg/dL
same,difference in UCN-01 CLtot between cycle 1 (without FAMP) and cycle 2 (with FAMP),"[2]; five evaluable patients, paired t-test p = 0.27",no intra-individual difference
same,Vd,"[2]; human, plasma, intravenous, 45 mg/m^2/day",3 to 18 L
same,AUC(0-inf),[2]; [7],7260 µg·h/mL
same,Cmax,[2]; [7],16700 ng/mL
same,VλZ,[2]; [8],7.4 L
same,t1/2 (terminal),[2]; [8],15.02 days
same,day of peak lymphocytosis,[3]; cycle 1,≤ 4 days
same,increase in the absolute lymphocyte count (ALC),"[3]; first three of four patients with CLL, first cycle of UCN-01 alone",2.0–2.7 fold
same,patients with lymphocytosis following UCN-01,[3]; in vivo,15 of 18
same,Peak value of apoptosis (annexin V-positive cells),Neoplastic B cells; day 4 of cycle 1,15%
same,Peak value of apoptosis (annexin V-positive cells),Neoplastic B cells; day 28 of cycle 1,8%
same,apoptotic B cells positive for CD19 and annexin V,"Neoplastic B cells; patient 10, Figure 2 (B), low level",2.6%
same,apoptotic B cells positive for CD19 and annexin V,"Neoplastic B cells; patient 17, Figure 2 (C), low level",3.8%
same,apoptotic B cells positive for CD19 and annexin V,"Neoplastic B cells; patient 17, Figure 2 (E), high level",38.9%
same,MTD / recommended phase II dose,[4]; 3-day infusion,42.5 mg/m^2/day
same,"grade 4 hyperglycemia, patients","[4]; 42.5 dose level, complicated by steroids",1/9
same,significant hematopoietic toxicity,[4],None of the patients had significant hematopoietic toxicity
same,dose level at which DLT (> grade 3) occurred,"[4]; nausea/vomiting, hyperglycemia, transient hypoxia",53 mg/m^2/ day
same,objective responses,[5],no objective responses
same,toxicities noted,[5],"grade 1–2 nausea, vomiting, hyperglycemia, and hypotension"
